Results as given in ChEMBL document CHEMBL4261642, “Design, synthesis, and ex vivo evaluation of a selective inhibitor for retinaldehyde dehydrogenase enzymes” (Bioorg Med Chem, 2018).
Activity calls are given as the source filed them. The calls are words filed in the database; no cut-off is given here.

Legend:
Gallus gallus [1] = organism: Gallus gallus; test: (§1) Inhibition of N-terminal His6-tagged recombinant chick RALDH3 expressed in Escherichia coli BL21(DE3) cells at 100 nM using RAL as substrate assessed as Vmax preincubated for 20 mins followed by substrate addition and measured after 30 mins in presence of NADH by fluorescence assay (reference value: 107.3 +/- 15.97 pmol/microM/min)
Retinal dehydrogenase 2 [2] = target: T1, Retinal dehydrogenase 2 (Homo sapiens, UniProt O94788); test: Inhibition of N-terminal His6-tagged recombinant human RALDH2 using RAL as substrate measured after 30 mins in presence of NADH by Morrison's plot analysis
T1 sequence (O94788 whole entry): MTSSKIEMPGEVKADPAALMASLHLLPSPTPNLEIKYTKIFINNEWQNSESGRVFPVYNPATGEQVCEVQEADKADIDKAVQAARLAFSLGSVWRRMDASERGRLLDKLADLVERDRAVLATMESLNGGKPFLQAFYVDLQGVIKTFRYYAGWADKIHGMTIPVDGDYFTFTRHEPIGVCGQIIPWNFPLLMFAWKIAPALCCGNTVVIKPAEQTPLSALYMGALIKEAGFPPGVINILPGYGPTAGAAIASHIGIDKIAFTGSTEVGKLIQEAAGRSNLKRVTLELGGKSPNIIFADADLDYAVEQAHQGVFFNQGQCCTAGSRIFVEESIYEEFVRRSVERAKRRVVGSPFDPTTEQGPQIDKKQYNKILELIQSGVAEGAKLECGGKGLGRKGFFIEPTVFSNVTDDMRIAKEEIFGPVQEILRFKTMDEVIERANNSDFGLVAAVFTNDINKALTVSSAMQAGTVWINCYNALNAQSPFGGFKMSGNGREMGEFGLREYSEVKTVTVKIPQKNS
Method in brief: (§2)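 Ki obtained by fitting the Morrison tight-binding equation to the 20-min pre-incubation retinaldehyde/NADH fluorescence inhibition data. Inputs were enzyme concentration (RALDH1 0.358, RALDH2 0.091, RALDH3 0.355, hRALDH2 0.176 μM), substrate concentration and Km. Triplicates from 3–5 independent experiments.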

[3] = target: T2, Retinal dehydrogenase 2 (Gallus gallus) (UniProt O93344); test: Inhibition of chick RALDH2 expressed in doxycycline-inducible HEK293 cells assessed as inhibition of ATRA synthesis at 2 uM after 24 hrs in presence of ATRA and NAD+; assay type: cell-based
T2 sequence (whole entry): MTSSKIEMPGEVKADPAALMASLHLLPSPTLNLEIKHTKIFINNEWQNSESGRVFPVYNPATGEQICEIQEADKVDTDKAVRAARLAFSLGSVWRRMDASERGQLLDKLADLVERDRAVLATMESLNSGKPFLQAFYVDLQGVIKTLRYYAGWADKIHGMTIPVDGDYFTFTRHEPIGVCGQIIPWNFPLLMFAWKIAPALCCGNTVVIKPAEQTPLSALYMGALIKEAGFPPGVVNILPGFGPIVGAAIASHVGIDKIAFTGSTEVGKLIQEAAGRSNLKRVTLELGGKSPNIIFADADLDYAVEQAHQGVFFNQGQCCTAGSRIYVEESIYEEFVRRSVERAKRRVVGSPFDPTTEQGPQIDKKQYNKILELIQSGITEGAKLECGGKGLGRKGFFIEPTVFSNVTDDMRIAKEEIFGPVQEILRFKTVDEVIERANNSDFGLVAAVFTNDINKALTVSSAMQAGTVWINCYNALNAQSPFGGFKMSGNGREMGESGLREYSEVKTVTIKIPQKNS

Gallus gallus [4] = organism: Gallus gallus; test: as §1, with “250” for “100”, “Km” for “Vmax”, “84.45” for “107.3”, “30.99 microM)” for “15.97 pmol/microM/min)”
Retinal dehydrogenase 2 [5] = target: T3, Retinal dehydrogenase 2 (Gallus gallus, UniProt O93344); test: (§3) Inhibition of N-terminal His6-tagged recombinant chick RALDH2 expressed in Escherichia coli BL21(DE3) cells up to 500 nM using RAL as substrate preincubated up to 40 mins followed by substrate addition and measured after 30 mins in presence of NADH by fluorescence assay
T3 sequence (O93344 whole entry): T2 sequence (whole entry)
Method in brief: (§4)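 Chick RALDH2 pre-incubated 10, 20 and 40 min with 0–500 nM inhibitor, then assayed with retinaldehyde/NAD+ by fluorimetric NADH. kobs taken from linear regression of log % activity remaining versus pre-incubation time. KI and kinact obtained by nonlinear regression of kobs versus inhibitor concentration.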

[6] = target: T4, Aldehyde dehydrogenase 1A1 (Gallus gallus, UniProt P27463); test: Inhibition of N-terminal His6-tagged recombinant chick RALDH1 expressed in Escherichia coli BL21(DE3) cells using RAL as substrate measured after 30 mins in presence of NADH by Morrison's plot analysis; method in brief: as §2
T4 sequence (P27463 whole entry): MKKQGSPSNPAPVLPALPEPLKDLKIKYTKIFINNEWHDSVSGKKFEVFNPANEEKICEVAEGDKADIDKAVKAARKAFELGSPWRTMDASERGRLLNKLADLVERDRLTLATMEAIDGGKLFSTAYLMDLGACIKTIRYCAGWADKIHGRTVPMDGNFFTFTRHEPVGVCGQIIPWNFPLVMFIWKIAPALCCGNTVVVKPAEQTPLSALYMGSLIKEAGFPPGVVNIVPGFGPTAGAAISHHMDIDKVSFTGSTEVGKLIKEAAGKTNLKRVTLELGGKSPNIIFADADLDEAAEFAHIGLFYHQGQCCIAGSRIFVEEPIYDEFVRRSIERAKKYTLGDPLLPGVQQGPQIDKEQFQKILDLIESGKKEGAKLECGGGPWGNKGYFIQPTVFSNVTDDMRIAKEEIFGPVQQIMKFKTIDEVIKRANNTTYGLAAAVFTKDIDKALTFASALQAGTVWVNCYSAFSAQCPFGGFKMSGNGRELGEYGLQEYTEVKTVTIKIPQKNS

[7] = target: T5, Retinal dehydrogenase 2 (Homo sapiens) (UniProt O94788); test: Inhibition of RALDH2 (unknown origin) […] assessed as time dependence ratio (kinact/KI)
T5 sequence (whole entry): T1 sequence (O94788 whole entry)

[8] = target: T6, Aldehyde dehydrogenase 1A1 (Gallus gallus) (UniProt P27463); test: Irreversible inhibition of N-terminal His6-tagged recombinant chick RALDH1 expressed in Escherichia coli BL21(DE3) cells using RAL as substrate assessed as reduction in enzyme Vmzx preincubated for 20 mins followed by substrate addition and measured after 30 mins in presence of NADH by fluorescence assay
T6 sequence (whole entry): T4 sequence (P27463 whole entry)

Retinal dehydrogenase 2 [9] = target: T3, Retinal dehydrogenase 2; test: Inhibition of chick RALDH2 expressed in doxycycline-inducible HEK293 cells assessed as inhibition of ATRA synthesis after 24 hrs in presence of […]; assay type: cell-based
[10] = target: T2, Retinal dehydrogenase 2 (Gallus gallus); test: as §3, with “as substrate assessed as inactivation rate constant preincubated up” for “as substrate preincubated up”; method in brief: as §4

- Ki (Retinal dehydrogenase 2 [2]): 64.3 nM
- inhibition [3]: 93%
- Ki (Retinal dehydrogenase 2 [5]): 128 nM
- Ki [6]: 194 nM
- kinact/KI [7]: 1550 to 233000 M⁻¹ s⁻¹
- inhibition [8]: Active
- IC50 (Retinal dehydrogenase 2 [9]): 187 nM
- Kinact [10]: 0.0159 min⁻¹
Structure (SMILES): CC1=C(/C=C/C(C)=C/C=C/C(C)=C/C(=O)C(Cl)Cl)C(C)(C)CCC1
- Vmax (Gallus gallus [1]): 68.4 pmol/µM/min
- Km (Gallus gallus [4]): 46.1 µM
